Laboratory results taken from ChEMBL document CHEMBL3769376, “Discovery of I-BRD9, a Selective Cell Active Chemical Probe for Bromodomain Containing Protein 9 Inhibition” (J Med Chem, 2016).
Values after ≈ are worked out from the molar mass of the structure shown. Active and inactive are the calls of the source. The calls are words filed in the database; no cut-off is given here.

Key:
Cytochrome P450 3A4 = Cytochrome P450 3A4 (Homo sapiens, UniProt P08684); assay: Inhibition of CYP3A4 (unknown origin) preincubated with substrate at <5 uM by mass spectrometry; assay type: ADME
[1] = target: Adenosine receptor A2a (Homo sapiens) (UniProt P29274); assay: Agonist activity at human Adenosine A2a receptor at <5 uM by TR-FRET assay
[2] = target: D(2) dopamine receptor (Homo sapiens) (UniProt P14416); assay: Agonist activity at human D2 dopamine receptor at <5 uM by scintillation proximity assay
[3] = target: Kappa-type opioid receptor (Homo sapiens) (UniProt P41145); assay: Agonist activity at human kappa opiod receptor at <5 uM by scintillation proximity assay
[4] = target: Mu-type opioid receptor (Homo sapiens) (UniProt P35372); assay: Agonist activity at human mu opiod receptor at <5 uM by scintillation proximity assay
[5] = target: Glutamate receptor ionotropic, NMDA 2B (Homo sapiens) (UniProt Q13224); assay: Antagonist activity at human NMDA 2B receptor assessed as change in intracellular calcium level at <5 uM by fluorescence assay; assay type: cell-based
[6] = Permeability of the compound by PAMPA; assay type: ADME; conditions: read-out: permeability
[7] = target: Sodium-dependent noradrenaline transporter (Homo sapiens) (UniProt P23975); assay: Antagonist activity at human NE transporter at <5 uM by scintillation proximity assay
Chain of Sodium-dependent noradrenaline transporter (Homo sapiens) (P23975 whole entry): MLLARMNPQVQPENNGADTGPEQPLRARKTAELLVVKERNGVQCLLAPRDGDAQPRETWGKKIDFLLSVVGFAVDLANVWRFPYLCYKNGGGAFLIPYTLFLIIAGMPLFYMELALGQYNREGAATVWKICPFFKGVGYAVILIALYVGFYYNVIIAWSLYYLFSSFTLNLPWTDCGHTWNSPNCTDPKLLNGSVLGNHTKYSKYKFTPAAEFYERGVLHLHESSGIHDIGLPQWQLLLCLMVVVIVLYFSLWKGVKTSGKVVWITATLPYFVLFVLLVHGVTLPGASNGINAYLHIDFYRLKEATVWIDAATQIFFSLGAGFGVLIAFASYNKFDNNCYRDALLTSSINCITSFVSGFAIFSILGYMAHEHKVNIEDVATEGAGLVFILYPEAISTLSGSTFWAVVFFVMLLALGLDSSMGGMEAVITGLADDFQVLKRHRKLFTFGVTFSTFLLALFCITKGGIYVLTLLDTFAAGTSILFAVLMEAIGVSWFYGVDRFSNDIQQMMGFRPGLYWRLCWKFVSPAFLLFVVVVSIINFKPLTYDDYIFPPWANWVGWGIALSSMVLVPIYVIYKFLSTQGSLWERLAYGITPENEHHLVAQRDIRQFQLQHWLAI

Homo sapiens [8] = organism: Homo sapiens; assay: Antagonist activity at human GABA-A receptor at <5 uM by electrophysiology
[9] = target: Nuclear receptor subfamily 1 group I member 2 (Homo sapiens, UniProt O75469); assay: Agonist activity at human PXR at <5 uM by luciferase reporter gene assay
[10] = target: Substance-P receptor (Homo sapiens) (UniProt P25103); assay: Antagonist activity at human NK1 receptor assessed as change in intracellular calcium level at <5 uM by fluorescence assay; assay type: functional, cell-based
[11] = target: T1, Bromodomain-containing protein 9 (Homo sapiens) (UniProt Q9H8M2); conditions: Kasumi 1, 10 uM
T1 sequence (whole entry): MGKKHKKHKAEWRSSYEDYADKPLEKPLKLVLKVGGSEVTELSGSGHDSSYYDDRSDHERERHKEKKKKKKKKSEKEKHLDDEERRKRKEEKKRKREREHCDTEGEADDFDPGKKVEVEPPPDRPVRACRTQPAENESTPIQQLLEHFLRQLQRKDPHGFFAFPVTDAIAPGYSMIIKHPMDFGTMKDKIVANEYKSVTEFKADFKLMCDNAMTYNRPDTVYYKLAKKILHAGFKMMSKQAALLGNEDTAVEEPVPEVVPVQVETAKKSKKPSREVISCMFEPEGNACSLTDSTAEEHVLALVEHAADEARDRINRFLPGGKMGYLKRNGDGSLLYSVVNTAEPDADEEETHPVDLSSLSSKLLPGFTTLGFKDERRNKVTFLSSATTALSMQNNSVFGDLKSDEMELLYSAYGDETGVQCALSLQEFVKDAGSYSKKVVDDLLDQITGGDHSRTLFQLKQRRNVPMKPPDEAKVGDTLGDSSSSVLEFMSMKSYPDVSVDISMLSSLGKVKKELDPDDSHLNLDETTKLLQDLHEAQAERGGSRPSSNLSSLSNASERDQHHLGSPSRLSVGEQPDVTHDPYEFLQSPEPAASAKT

[12] = target: Cannabinoid receptor 2 (Homo sapiens) (UniProt P34972); assay: Agonist activity at human CB2 receptor at <5 uM by Yeast FDLu assay
[13] = target: Amine oxidase [flavin-containing] B (Homo sapiens, UniProt P27338); assay: Inhibition of human MAO-B at <5 uM by FLINT assay
Chain of Amine oxidase [flavin-containing] B (P27338 whole entry): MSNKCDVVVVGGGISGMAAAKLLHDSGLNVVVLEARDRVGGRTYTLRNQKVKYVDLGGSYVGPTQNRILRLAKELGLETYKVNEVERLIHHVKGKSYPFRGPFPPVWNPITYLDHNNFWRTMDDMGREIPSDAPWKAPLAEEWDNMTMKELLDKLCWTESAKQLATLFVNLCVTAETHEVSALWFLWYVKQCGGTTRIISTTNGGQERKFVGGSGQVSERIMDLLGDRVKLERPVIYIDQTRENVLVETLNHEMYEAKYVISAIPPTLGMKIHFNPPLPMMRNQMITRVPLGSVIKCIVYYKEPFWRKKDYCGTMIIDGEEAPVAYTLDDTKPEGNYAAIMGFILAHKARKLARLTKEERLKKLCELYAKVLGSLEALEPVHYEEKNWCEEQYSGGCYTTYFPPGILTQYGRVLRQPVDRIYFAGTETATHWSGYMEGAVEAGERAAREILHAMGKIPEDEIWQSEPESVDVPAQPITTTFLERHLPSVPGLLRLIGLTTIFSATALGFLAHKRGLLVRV

[14] = target: Muscarinic acetylcholine receptor M2 (Homo sapiens) (UniProt P08172); assay: Agonist activity at human muscarinic 2 receptor assessed as change in intracellular calcium level at <5 uM by fluorescence assay; assay type: functional, cell-based
Chain of Muscarinic acetylcholine receptor M2 (Homo sapiens) (P08172 whole entry, canonical isoform): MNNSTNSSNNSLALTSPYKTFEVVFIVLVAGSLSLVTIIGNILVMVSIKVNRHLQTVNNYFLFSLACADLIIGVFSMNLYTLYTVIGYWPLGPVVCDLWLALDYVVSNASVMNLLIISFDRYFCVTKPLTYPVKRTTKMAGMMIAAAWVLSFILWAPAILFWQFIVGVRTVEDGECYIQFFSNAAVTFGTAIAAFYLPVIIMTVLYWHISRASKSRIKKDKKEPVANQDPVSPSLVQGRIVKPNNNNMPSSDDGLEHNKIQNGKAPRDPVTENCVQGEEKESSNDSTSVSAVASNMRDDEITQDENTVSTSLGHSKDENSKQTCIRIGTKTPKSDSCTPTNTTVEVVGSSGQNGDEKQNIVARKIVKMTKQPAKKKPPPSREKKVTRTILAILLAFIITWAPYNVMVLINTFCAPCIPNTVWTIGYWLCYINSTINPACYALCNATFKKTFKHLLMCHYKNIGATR

[15] = target: Phosphatidylinositol 4,5-bisphosphate 3-kinase catalytic subunit gamma isoform (Homo sapiens) (UniProt P48736); assay: Inhibition of human PI3Kgamma at <5 uM by TR-FRET assay
[16] = target: Prostaglandin G/H synthase 2 (Homo sapiens) (UniProt P35354); assay: Inhibition of human COX2 at <5 uM by FLINT assay
[17] = target: Acetylcholinesterase (Homo sapiens) (UniProt P22303); assay: Inhibition of human acetylcholinesterase at <5 uM by mass spectrometry
Chain of Acetylcholinesterase (Homo sapiens) (P22303 whole entry): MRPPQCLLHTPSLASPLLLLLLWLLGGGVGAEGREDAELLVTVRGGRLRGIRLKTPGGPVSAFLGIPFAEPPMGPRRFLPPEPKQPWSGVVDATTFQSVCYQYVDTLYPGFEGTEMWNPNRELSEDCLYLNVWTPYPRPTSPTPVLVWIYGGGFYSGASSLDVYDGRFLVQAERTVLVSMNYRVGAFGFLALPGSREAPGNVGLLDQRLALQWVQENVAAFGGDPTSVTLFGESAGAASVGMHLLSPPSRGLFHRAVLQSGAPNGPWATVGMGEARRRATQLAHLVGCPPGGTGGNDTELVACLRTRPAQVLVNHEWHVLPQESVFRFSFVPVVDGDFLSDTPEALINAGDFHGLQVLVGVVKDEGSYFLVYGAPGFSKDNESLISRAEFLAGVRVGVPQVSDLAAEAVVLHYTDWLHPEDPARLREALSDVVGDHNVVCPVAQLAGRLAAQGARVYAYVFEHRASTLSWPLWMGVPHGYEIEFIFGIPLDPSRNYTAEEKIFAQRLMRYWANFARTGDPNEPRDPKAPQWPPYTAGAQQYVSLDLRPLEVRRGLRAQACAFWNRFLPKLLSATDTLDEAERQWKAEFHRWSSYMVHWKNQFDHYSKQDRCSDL

[18] = target: T1, Bromodomain-containing protein 9 (Homo sapiens); conditions: Kasumi 1, 10 uM; remark: listed apart in the source
[19] = Aqueous solubility of the compound in PBS at pH 7.4 by chemiluminescent nitrogen detection method; assay type: physicochemical
Procedure, shortened: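 A 10 mM DMSO stock was precipitated into pH7.4 phosphate buffered saline at 5% DMSO. Dissolved compound was quantified by chemiluminescent nitrogen detection.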

[20] = target: 5-hydroxytryptamine receptor 3A (Homo sapiens) (UniProt P46098); assay: Agonist activity at human 5HT3 receptor assessed as change in intracellular calcium level at <5 uM by fluorescence assay; assay type: cell-based
Chain of 5-hydroxytryptamine receptor 3A (Homo sapiens) (P46098 whole entry): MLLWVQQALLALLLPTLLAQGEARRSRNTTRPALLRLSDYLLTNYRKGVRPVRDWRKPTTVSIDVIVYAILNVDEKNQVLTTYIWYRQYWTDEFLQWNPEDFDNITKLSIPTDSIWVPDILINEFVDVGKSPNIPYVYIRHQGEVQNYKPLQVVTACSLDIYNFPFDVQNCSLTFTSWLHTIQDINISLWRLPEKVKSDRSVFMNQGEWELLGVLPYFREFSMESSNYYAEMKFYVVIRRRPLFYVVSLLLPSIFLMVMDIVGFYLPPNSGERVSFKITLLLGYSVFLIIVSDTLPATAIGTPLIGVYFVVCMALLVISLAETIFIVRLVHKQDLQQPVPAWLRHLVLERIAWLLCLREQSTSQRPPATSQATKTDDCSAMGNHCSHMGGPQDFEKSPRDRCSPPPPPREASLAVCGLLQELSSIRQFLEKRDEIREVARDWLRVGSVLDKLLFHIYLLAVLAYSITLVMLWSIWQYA

[21] = target: cGMP-inhibited 3',5'-cyclic phosphodiesterase 3A (Homo sapiens) (UniProt Q14432); assay: Inhibition of human PDE3A at <5 uM by luminescence assay
[22] = target: Histamine H1 receptor (Homo sapiens) (UniProt P35367); assay: Antagonist activity at human histamine H1 receptor assessed as change in intracellular calcium level at <5 uM by fluorescence assay; assay type: functional, cell-based
[23] = target: D(1A) dopamine receptor (Homo sapiens) (UniProt P21728); assay: Antagonist activity at human D1 dopamine receptor at <5 uM by TR-FRET assay
Homo sapiens [24] = organism: Homo sapiens; assay: Positive modulator activity at human GABA-A receptor at <5 uM by electrophysiology
[25] = target: Acetylcholine receptor subunit alpha (Homo sapiens) (UniProt P02708); assay: Inhibition of human alpha1 nACHR assessed as change in intracellular calcium level at <5 uM by fluorescence assay; assay type: cell-based
[26] = target: Muscarinic acetylcholine receptor M2 (Homo sapiens) (UniProt P08172); assay: Antagonist activity at human muscarinic 2 receptor assessed as change in intracellular calcium level at <5 uM by fluorescence assay; assay type: functional, cell-based
Homo sapiens [27] = organism: Homo sapiens; assay: Agonist activity at human GABA-A receptor at <5 uM by electrophysiology
[28] = target: Voltage-dependent L-type calcium channel subunit alpha-1C (Homo sapiens, UniProt Q13936); assay: Inhibition of human Cav1.2 channel at <5 uM by electrophysiology
[29] = target: Voltage-gated inwardly rectifying potassium channel KCNH2 (Homo sapiens, UniProt Q12809); assay: Inhibition of human ERG channel at <5 uM by electrophysiology
Chain of Voltage-gated inwardly rectifying potassium channel KCNH2 (Q12809 whole entry): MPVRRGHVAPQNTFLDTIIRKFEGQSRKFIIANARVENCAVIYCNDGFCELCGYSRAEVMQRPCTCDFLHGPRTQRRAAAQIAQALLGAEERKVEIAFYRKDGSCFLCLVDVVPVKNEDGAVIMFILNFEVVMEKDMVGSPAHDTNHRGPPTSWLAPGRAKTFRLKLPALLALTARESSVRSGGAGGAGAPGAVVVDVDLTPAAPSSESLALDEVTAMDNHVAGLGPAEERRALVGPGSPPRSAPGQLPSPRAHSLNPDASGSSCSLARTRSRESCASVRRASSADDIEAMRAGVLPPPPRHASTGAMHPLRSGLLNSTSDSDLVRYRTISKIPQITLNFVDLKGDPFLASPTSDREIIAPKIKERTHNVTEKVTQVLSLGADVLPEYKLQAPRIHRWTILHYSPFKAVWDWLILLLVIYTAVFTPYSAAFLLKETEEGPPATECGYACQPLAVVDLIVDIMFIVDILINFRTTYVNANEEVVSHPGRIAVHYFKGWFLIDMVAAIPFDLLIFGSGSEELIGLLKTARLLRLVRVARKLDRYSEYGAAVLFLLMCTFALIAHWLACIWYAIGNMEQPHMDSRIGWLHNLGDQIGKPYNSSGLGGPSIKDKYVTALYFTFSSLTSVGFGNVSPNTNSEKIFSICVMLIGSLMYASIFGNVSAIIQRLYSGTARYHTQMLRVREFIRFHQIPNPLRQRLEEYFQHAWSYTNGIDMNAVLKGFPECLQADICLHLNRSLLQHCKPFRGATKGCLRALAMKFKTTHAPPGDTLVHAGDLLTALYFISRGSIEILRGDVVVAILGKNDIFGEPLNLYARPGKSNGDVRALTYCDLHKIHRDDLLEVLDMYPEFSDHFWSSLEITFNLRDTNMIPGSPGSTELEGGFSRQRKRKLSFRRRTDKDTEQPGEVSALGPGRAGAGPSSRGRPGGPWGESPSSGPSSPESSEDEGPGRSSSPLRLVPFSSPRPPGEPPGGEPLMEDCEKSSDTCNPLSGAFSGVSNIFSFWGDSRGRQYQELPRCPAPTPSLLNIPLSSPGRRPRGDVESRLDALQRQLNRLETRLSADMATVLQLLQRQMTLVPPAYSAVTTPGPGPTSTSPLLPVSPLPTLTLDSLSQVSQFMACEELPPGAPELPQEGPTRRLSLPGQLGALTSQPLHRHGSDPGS

[30] = target: Aurora kinase B (Homo sapiens) (UniProt Q96GD4); assay: Inhibition of human aurora B at <5 uM by IMAP assay
Chain of Aurora kinase B (Homo sapiens) (Q96GD4 whole entry): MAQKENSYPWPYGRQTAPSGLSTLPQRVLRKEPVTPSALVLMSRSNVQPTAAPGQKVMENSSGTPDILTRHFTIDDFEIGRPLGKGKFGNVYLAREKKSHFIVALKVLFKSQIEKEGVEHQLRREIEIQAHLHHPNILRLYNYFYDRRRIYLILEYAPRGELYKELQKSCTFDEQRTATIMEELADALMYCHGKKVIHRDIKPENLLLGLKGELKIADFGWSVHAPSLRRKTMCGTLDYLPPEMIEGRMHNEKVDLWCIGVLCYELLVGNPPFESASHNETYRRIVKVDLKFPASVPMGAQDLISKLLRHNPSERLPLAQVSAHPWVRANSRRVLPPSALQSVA

[31] = target: 5-hydroxytryptamine receptor 2C (Homo sapiens) (UniProt P28335); assay: Agonist activity at human 5HT2C receptor assessed as change in intracellular calcium level at <5 uM by fluorescence assay; assay type: functional, cell-based
[32] = target: Alpha-1B adrenergic receptor (Homo sapiens) (UniProt P35368); assay: Antagonist activity at human Alpha 1b adrenergic receptor assessed as change in intracellular calcium level at <5 uM by fluorescence assay; assay type: functional, cell-based
Chain of Alpha-1B adrenergic receptor (Homo sapiens) (P35368 whole entry): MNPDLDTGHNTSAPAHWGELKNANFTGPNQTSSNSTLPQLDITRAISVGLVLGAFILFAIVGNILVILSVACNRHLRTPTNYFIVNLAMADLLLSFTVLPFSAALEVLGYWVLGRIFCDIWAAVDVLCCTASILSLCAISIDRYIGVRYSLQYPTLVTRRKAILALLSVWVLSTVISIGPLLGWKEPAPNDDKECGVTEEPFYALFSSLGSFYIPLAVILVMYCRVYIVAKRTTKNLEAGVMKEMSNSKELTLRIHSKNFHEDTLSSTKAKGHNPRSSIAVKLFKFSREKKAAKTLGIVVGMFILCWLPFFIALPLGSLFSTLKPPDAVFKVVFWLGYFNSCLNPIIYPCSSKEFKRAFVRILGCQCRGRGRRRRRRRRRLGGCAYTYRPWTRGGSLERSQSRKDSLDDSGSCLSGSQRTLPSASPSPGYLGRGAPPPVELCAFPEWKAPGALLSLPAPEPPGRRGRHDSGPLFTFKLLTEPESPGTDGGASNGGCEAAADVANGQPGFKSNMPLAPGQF

CCn1cc(-c2cccc(C(F)(F)F)c2)c2sc(C(=N)NC3CCS(=O)(=O)CC3)cc2c1=O
inhibition (INH) (Cytochrome P450 3A4): Not Active | Activity [1]: inactive | Activity [2]: inactive | Activity [3]: inactive | Activity [4]: inactive | inhibition [5]: inactive | Papp [6]: 21 ×10⁻⁶ cm/s | inhibition [7]: inactive | inhibition (Homo sapiens [8]): inactive | Activity [9]: Not Active | inhibition [10]: inactive | inhibition [11]: Active | Activity [12]: inactive | inhibition (INH) [13]: Not Active | Activity [14]: inactive | inhibition [15]: inactive | inhibition [16]: inactive | inhibition [17]: inactive | inhibition [18]: Active | solubility [19]: 359 µM (≈ 179 µg/mL) | Activity [20]: inactive | inhibition [21]: inactive | inhibition [22]: inactive | inhibition [23]: inactive | Activity (Homo sapiens [24]): inactive | inhibition [25]: inactive | inhibition [26]: inactive | Activity (Homo sapiens [27]): inactive | inhibition (INH) [28]: Not Active | inhibition (INH) [29]: Not Active | inhibition [30]: inactive | Activity [31]: inactive | inhibition [32]: inactive
